# Reference: ChEMBL document CHEMBL1131263, “Substituted tetrahydropyrrolo[2,1-b]oxazol-5(6H)-ones and tetrahydropyrrolo[2,1-b]thiazol-5(6H)-ones as hypoglycemic agents” (1998)
# How the values were obtained:
# Mus musculus [1] = assay: In vivo lowering of blood glucose levels in diabetic obese ob/ob mice, measuring postprandial blood glucose level on day 3 after 2 hours at 300 uM/kg oral dose; format: functional
# Procedure, shortened: (§1)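 Adult male C57BL ob/ob mice, fed, grouped (6/group) and matched for blood glucose on day 0; mice under 150 mg/dL excluded. Oral dosing in the morning on days 1-3, vehicle 0.5% CMC with 0.2% Tween-80. Significance versus vehicle.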
# Mus musculus [2] = assay: In vivo lowering of blood glucose levels in diabetic obese ob/ob mice by measuring postprandial blood glucose level on day 3 after 8 hours at 300 uM/kg oral dose; format: functional; procedure, shortened: as §1
# [3] = lowest concentration at which glucose utilized was greater than or equal to 140% of control value tested in a glucose utilization L6 myocyte in vitro assay; format: functional, Rattus norvegicus
# Procedure, shortened: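 Differentiated rat L6 myotubes (day 11 or 13 after plating) exposed 20 h to compound in serum-free DMEM with 15 mM glucose and 1% final DMSO. Tested in quadruplicate at 3, 10, 30, 100, 300 µM. Glucose left in the medium read by glucose oxidase. Value is the lowest concentration giving at least 40% more utilization than control.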
# Mus musculus [4] = assay: In vivo lowering of blood glucose levels in diabetic obese ob/ob mice by measuring postprandial blood glucose level on day1 after 4 hours at 300 uM/kg oral dose; format: functional; procedure, shortened: as §1
# Mus musculus [5] = assay: In vivo lowering of blood glucose levels in diabetic obese ob/ob mice by measuring postprandial blood glucose level on day 3 after 4 hours at 300 uM/kg oral dose; format: functional; procedure, shortened: as §1
# Mus musculus [6] = assay: In vivo lowering of blood glucose levels in diabetic obese ob/ob mice, measuring postprandial blood glucose level on day1 after 2 hours at 300 uM/kg oral dose; format: functional; procedure, shortened: as §1
Structure (SMILES),Efficacy (Mus musculus [1]) [%],Efficacy (Mus musculus [2]) [%],Lowest effective concentration for glucose utilization ≥140% of control [3] [µM],Efficacy (Mus musculus [4]) [%],Efficacy (Mus musculus [5]) [%],Efficacy (Mus musculus [6]) [%]
CC(=O)N1C[C@@H](COc2ccc(Cl)cc2)O[C@@H]1c1ccc(Cl)c(Cl)c1,69,61,30,26,70,8
O=C1CC[C@]2(c3ccc(Cl)cc3)OCCN12,23,11,>1000,7,28,21
CC(C)C(=O)N1C[C@H](COc2ccc(Cl)cc2)O[C@@H]1c1ccc(Cl)c(Cl)c1,20,6,30,21,24,32
O=C1CC[C@]2(c3ccc4ccccc4c3)O[C@H](COc3ccc(Cl)cc3)CN12,49,39,30,37,62,21
O=C1CC[C@]2(c3ccccc3)O[C@H](COc3ccc(Cl)cc3)CN12,18,-28,100,45,-16,3
O=C1CCC[C@]2(c3ccccc3)O[C@H](COc3ccc(Cl)cc3)CN12,10,54,30,29,50,42
O=C1CC[C@]2(c3ccc(F)cc3)O[C@H](COc3ccc(Cl)cc3)CN12,67,38,30,19,60,-2
CC(C)(O)c1cc(-c2ccc(Oc3ccccc3)cc2)no1,61,55,30,-2,60,6
O=C1CCC[C@]2(c3ccc(Oc4ccccc4)cc3)OCCN12,45,3,30,29,50,25
O=C1CC[C@]2(c3ccc(Oc4ccccc4)cc3)OCCN12,-3,-4,300,11,-1,-8
CS(=O)(=O)N1C[C@@H](COc2ccc(Cl)cc2)O[C@@H]1c1ccc(Cl)cc1,11,22,30,18,55,-10
OCc1cc(-c2ccc(Cl)cc2)no1,61,34,100,-1,53,-3
O=C1CC[C@]2(c3ccc4ccccc4c3)O[C@@H](COc3ccc(Cl)cc3)CN12,13,8,>300,-11,7,-6
OCc1cc(-c2ccc(Oc3ccccc3)cc2)no1,56,24,30,15,14,14
CC(=O)N1C[C@H](COc2ccc(Cl)cc2)O[C@@H]1c1ccc(Cl)cc1,42,54,100,0,54,10
O=C1CC[C@]2(c3ccc4c(c3)CCc3ccccc3-4)O[C@H](COc3ccc(Cl)cc3)CN12,51,45,30,38,56,31
CS(=O)(=O)N1C[C@H](COc2ccc(Cl)cc2)O[C@@H]1c1ccc(Cl)cc1,35,29,100,-4,59,-12
O=C1CC[C@]2(c3ccc4oc5ccccc5c4c3)O[C@H](COc3ccc(Cl)cc3)CN12,8,7,30,-43,16,-25
O=C1CC[C@]2(c3ccc(Cl)cc3)S[C@H](COc3ccc(Cl)cc3)CN12,-11,11,>300,14,9,28
COc1ccc([C@]23CCC(=O)N2C[C@@H](COc2ccc(Cl)cc2)O3)cc1,-5,12,30,3,-27,-12
O=C1CC[C@]2(c3cccnc3)O[C@H](COc3ccc(Cl)cc3)CN12,1,35,300,20,22,22
O=C1CC[C@]2(c3ccc(-c4ccccc4)cc3)O[C@H](COc3ccc(Cl)cc3)CN12,20,7,10,17,35,16
O=C1CC[C@]2(c3ccc(Cl)cc3)SCCN12,57,68,300,2,64,16
COC(=O)N1C[C@H](COc2ccc(Cl)cc2)O[C@@H]1c1ccc(Cl)c(Cl)c1,25,-9,30,40,19,13
O=C1CC[C@]2(c3ccc(Cl)c(Cl)c3)OC(COc3ccc(Cl)cc3)CN12 (some centres not stated),70,78,10,36,80,0
COc1ccc(OC[C@@H]2CN3C(=O)CC[C@]3(c3ccc(Cl)cc3)O2)cc1,-19,-28,100,-20,-8,-17
O=C1CC[C@]2(c3ccc(Oc4ccccc4)cc3)O[C@H](COc3ccc(Cl)cc3)CN12,2,-3,10,-6,-25,-29
